# Data reported in ChEMBL document CHEMBL3108759, “Scaffold ranking and positional scanning utilized in the discovery of nAChR-selective compounds suitable for optimization studies” (J Med Chem, 2013).
# Columns and labels:
# HEK293 = assay: Selectivity ratio for rat alpha3beta4 nAChR transfected in HEK293 cells to rat alpha4beta2 nAChR transfected in HEK293 cells; format: cell-based
# Rattus norvegicus = species: Rattus norvegicus; assay: Selectivity ratio of Ki for rat alpha3beta4 nAChR to Ki for rat alpha4beta2 nAChR
# Summary of the method: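 Selectivity was calculated from [3H]epibatidine-binding Ki values as (Ki α3β4 − Ki α4β2)/Ki α4β2.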
# [1] = biological target: Neuronal acetylcholine receptor; alpha3/beta4 (Rattus norvegicus, UniProt P04757+P12392); assay: Displacement of [3H]epibatidine from rat alpha3beta4 nAChR transfected in HEK293 cells after 2 hrs by beta-plate counting analysis; format: cell-based
# Chain of Neuronal acetylcholine receptor; alpha3/beta4 (P04757 whole entry): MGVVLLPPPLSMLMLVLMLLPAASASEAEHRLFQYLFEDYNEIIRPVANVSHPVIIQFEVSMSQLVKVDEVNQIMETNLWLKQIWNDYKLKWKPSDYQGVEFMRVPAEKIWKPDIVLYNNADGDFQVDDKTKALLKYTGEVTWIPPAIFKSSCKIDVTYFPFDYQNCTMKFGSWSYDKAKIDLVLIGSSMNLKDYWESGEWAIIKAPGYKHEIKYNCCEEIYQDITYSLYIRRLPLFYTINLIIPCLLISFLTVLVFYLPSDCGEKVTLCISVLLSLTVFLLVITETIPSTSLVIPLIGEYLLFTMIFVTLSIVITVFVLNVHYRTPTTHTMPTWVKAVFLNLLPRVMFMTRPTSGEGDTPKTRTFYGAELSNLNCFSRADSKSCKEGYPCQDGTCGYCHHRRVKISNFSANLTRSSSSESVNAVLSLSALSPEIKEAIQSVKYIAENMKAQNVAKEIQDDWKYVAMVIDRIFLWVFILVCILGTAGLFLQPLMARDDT
# Chain of Neuronal acetylcholine receptor; alpha3/beta4 (P12392 whole entry): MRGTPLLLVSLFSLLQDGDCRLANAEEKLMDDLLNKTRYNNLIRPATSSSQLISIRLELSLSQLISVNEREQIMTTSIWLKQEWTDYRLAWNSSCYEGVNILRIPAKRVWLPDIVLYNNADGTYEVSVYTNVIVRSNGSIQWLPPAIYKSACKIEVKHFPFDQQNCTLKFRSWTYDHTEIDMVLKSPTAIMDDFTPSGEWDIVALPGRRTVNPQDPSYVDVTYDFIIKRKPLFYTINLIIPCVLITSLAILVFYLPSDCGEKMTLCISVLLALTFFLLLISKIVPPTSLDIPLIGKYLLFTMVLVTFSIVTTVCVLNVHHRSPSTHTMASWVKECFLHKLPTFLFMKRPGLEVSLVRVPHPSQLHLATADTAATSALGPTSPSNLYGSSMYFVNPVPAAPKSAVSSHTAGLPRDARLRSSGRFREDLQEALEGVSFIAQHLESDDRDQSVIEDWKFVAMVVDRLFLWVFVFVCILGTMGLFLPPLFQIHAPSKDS
# Summary of the method: (§1)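 Cell lines KXα3β4R2 and KXα4β2R2 (rat receptors) were used. Membranes were prepared by homogenizing cells in 50 mM Tris pH 7.4 and centrifuging twice at 20000g. They were incubated 2 h at room temperature with 0.3 nM [3H]epibatidine plus test sample, then filtered on PEI-soaked glass fiber and counted. Nonspecific binding was defined by 1 µM AT-1001 or 0.1 µM epibatidine. Ki was obtained by Cheng–Prusoff; runs were in triplicate, at least twice.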
# [2] = biological target: T1, Neuronal acetylcholine receptor; alpha4/beta2 (Rattus norvegicus, UniProt P09483+P12390); assay: Antagonist activity at rat alpha4beta2 nAChR transfected in HEK293 cells after 10 mins by fluorescence assay in presence of nicotine; format: cell-based
# T1 sequence (P09483 whole entry): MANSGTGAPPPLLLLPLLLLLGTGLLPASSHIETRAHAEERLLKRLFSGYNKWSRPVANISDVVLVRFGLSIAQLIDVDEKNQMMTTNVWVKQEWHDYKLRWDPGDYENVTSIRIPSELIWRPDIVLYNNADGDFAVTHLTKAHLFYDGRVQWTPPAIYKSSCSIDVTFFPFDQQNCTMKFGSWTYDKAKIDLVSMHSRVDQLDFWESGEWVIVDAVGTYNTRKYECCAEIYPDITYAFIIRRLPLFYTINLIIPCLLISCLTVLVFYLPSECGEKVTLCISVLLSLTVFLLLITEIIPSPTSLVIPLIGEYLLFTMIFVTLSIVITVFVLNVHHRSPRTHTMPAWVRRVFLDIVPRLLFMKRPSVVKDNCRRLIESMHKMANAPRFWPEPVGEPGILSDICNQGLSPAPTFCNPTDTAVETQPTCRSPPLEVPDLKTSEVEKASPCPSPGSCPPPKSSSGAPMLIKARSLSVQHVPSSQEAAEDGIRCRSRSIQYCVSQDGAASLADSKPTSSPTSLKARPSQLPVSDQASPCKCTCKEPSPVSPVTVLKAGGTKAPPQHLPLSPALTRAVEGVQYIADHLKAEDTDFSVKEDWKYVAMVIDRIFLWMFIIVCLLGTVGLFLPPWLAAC
# T1 sequence (P12390 whole entry): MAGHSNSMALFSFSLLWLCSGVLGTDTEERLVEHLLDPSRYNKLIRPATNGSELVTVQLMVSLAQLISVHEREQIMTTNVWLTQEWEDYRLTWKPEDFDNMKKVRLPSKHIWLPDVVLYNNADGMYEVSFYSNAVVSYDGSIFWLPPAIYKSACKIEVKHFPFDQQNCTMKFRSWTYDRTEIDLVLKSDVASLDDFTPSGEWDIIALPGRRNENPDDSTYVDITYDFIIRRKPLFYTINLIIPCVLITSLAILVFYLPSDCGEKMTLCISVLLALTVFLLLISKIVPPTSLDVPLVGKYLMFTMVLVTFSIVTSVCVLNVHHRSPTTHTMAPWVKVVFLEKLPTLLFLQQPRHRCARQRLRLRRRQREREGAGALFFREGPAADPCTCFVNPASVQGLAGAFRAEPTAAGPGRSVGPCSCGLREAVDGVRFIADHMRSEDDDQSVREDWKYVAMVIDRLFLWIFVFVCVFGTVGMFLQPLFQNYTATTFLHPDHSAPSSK
# Summary of the method: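 Transfected HEK cells were seeded at 4000/well the day before and loaded with blue membrane-potential dye in HBSS/20 mM HEPES pH 7.4 at 37 °C for 20 min. […] Fluorescence (ex 530, em 550–580) was recorded every 3 s for 120 s on a FlexStation.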
# [3] = biological target: T1, Neuronal acetylcholine receptor; alpha4/beta2; assay: Displacement of [3H]epibatidine from rat alpha4beta2 nAChR transfected in HEK293 cells after 2 hrs by beta-plate counting analysis; format: cell-based; summary of the method: as §1
Compound,Selectivity ratio (HEK293),Ratio Ki (Rattus norvegicus),Ki [1] [µM],IC50 [2] [µM],Ki [3] [µM]
CC(C)(C)C1CCC(CN2C(=N)N(CCCC[C@H]3CNC(=N)N3CCc3cccc(F)c3)C[C@H]2CC2CCCCC2)CC1 (stereo partly drawn),25.9,24,,,
CC(C)(C)C1CCC(CN2C(=N)N(CCCC[C@H]3CN=C(N)N3CCc3cccc(F)c3)C[C@H]2CC2CCCCC2)CC1 (stereo partly drawn),,,88.9,5.32,3.73
CCCCCCCN1C(=N)NC[C@@H]1CCCCN1C[C@@H](Cc2ccccc2)N(CCc2cccc(Br)c2)C1=N,4.8,,14.4,,2.5
N=C1NC[C@H](CCCCN2C[C@@H](CC3CCCCC3)N(CCc3cccc(Br)c3)C2=N)N1CCc1cccc(F)c1,4.8,,,,
N=C1NC[C@H](CCCCN2C[C@@H](Cc3ccc4ccccc4c3)N(CCc3ccc(Cl)c(Cl)c3)C2=N)N1CCc1ccc(Cl)c(Cl)c1,6.3,,,,
N=C1N(CCCC[C@H]2CN=C(N)N2CCc2ccc(Cl)c(Cl)c2)C[C@H](Cc2ccc3ccccc3c2)N1CCc1ccc(Br)cc1,,,2.7,,3.1
CC(C)(C)C1CCC(CN2C(=N)N(CCCC[C@@H]3CNC(=N)N3CCc3cccnc3)C[C@H]2CC2CCCCC2)CC1 (stereo partly drawn),,130,33.4,1.69,0.257
CCCCCCCN1C(N)=NC[C@@H]1CCCCN1C[C@@H](CC2CCCCC2)N(CCc2cccc(Br)c2)C1=N,,,23.4,,2.8
CCCCCCCN1C(N)=NC[C@@H]1CCCCN1C[C@@H](CC2CCCCC2)N(CC2CCC(C(C)(C)C)CC2)C1=N (stereo partly drawn),,,55.1,,3.9
N=C1N(CCCC[C@H]2CN=C(N)N2CCc2ccc(Cl)c(Cl)c2)C[C@@H](Cc2ccc3ccccc3c2)N1CCc1ccc(Br)cc1,,,4,,2.5
N=C1NC[C@H](CCCCN2C[C@@H](Cc3ccc4ccccc4c3)N(CCc3cccc(Br)c3)C2=N)N1CCc1ccc(Cl)c(Cl)c1,0.6,,,,
CC(C)(C)C1CCC(CN2C(=N)N(CCCC[C@@H]3CNC(=N)N3CCc3cccnc3)C[C@H]2Cc2ccccc2)CC1 (stereo partly drawn),,206,63.3,3.02,0.307
CC(C)CCCN1C(N)=NC[C@@H]1CCCCN1C[C@@H](CC2CCCCC2)N(CC2CCC(C(C)(C)C)CC2)C1=N (stereo partly drawn),,,78.4,,3.5
CC(C)(C)C1CCC(CN2C(=N)N(CCCC[C@H]3CN=C(N)N3CCc3cccnc3)C[C@@H]2CC2CCCCC2)CC1 (stereo partly drawn),,,78.1,3.4,0.611
CCCCCCCN1C(N)=NC[C@@H]1CCCCN1C[C@@H](Cc2ccccc2)N(CC2CCC(C(C)(C)C)CC2)C1=N (stereo partly drawn),,,54.4,,2.7
CC(C)(C)C1CCC(CN2C(=N)N(CCCC[C@H]3CN=C(N)N3CCc3cccnc3)C[C@H]2CC2CCCCC2)CC1 (stereo partly drawn),,,59.7,2.83,0.34
CC(C)(C)C1CCC(CN2C(=N)N(CCCC[C@H]3CNC(=N)N3CCc3cccnc3)C[C@@H]2Cc2ccccc2)CC1 (stereo partly drawn),,74,,,
CC(C)(C)C1CCC(CN2C(=N)N(CCCC[C@H]3CNC(=N)N3CCc3cccnc3)C[C@@H]2CC2CCCCC2)CC1 (stereo partly drawn),,128,,,
N=C1N(CCCC[C@H]2CN=C(N)N2CCc2ccc(Cl)c(Cl)c2)C[C@H](Cc2ccc3ccccc3c2)N1CCc1ccc(Cl)c(Cl)c1,,,100,,183
CC(C)(C)C1CCC(CN2C(=N)N(CCCC[C@H]3CN=C(N)N3CCc3cccnc3)C[C@@H]2Cc2ccccc2)CC1 (stereo partly drawn),,,23.8,1.47,0.323
CO[C@H]1CC=C2CCN3CCC4=C(CC(=O)OC4)[C@]23C1,,,> 10,0.624,0.485
N=C1NC[C@H](CCCCN2C[C@H](Cc3ccc4ccccc4c3)N(CCc3cccc(Br)c3)C2=N)N1CCc1ccc(Cl)c(Cl)c1,0.8,,,,
